Some results are limits rather than exact numbers.

Format in all cases: nucleic-acid assay
The test system of experiment [1] is Nucleic Acid. Nature of the experiment: Binding affinity to 5'-GCTAAAAAGAGAGAGAGATCG-3'/5'- CGATCTCTCTCTCTTTTTAGC-3' double stranded DNA assessed as melting temperature at 1.5 uM in sodium phosphate buffer at pH 7 by UV spectrophotometric analysis. In a few lines: (§1)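 UV melting of triplexes between each modified TFO and the 21-bp duplex target, in 7 mM sodium phosphate buffer (pH 7.0), 140 mM KCl and 10 mM MgCl₂. Each oligonucleotide at 1.5 µM final. Absorbance followed at 260 nm from 5 °C to 85 °C, scanned at 0.5 °C/min, to give Tm.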

For experiment [2], the system named is Nucleic Acid. As to the kind of experiment: Binding affinity to5'-GCTAAAAAGACAGAGAGATCG-3'/5'- CGATCTCTCTGTCTTTTTAGC-3' double stranded DNA assessed as melting temperature at 1.5 uM in sodium phosphate buffer at pH 7 by UV spectrophotometric analysis. In outline:
as §1

The subject of experiment [3] is Nucleic Acid. Nature of the experiment: Binding affinity to 5'-GCTAAAAAGAAAGAGAGATCG-3'/5'- CGATCTCTCTTTCTTTTTAGC-3' double stranded DNA assessed as melting temperature at 1.5 uM in sodium phosphate buffer at pH 7 by UV spectrophotometric analysis. In outline: as §1
The subject of experiment [4] is Nucleic Acid. As to the kind of experiment: Binding affinity to 5'-GCTAAAAAGATAGAGAGATCG-3'/5'- CGATCTCTCTATCTTTTTAGC-3' double stranded DNA assessed as melting temperature at 1.5 uM in sodium phosphate buffer at pH 7 by UV spectrophotometric analysis. In a few lines:
as §1

For `CCOC(=O)Cn1cc([C@H]2C[C@H](OP(=O)(O)OC[C@H]3O[C@@H](n4cc(C)c(=O)[nH]c4=O)C[C@@H]3OP(=O)(O)OC[C@H]3O[C@@H](n4cc(C)c(N)nc4=O)C[C@@H]3OP(=O)(O)OC[C@H]3O[C@@H](n4cc(C)c(=O)[nH]c4=O)C[C@@H]3OP(=O)(O)OC[C@H]3O[C@@H](n4cc(C)c(=O)[nH]c4=O)C[C@@H]3OP(=O)(O)OC[C@H]3O[C@@H](n4cc(C)c(=O)[nH]c4=O)C[C@@H]3OP(=O)(O)OC[C@H]3O[C@@H](n4cc(C)c(=O)[nH]c4=O)C[C@@H]3OP(=O)(O)OC[C@H]3O[C@@H](n4cc(C)c(=O)[nH]c4=O)C[C@@H]3O)[C@@H](COP(=O)(O)O[C@H]3C[C@H](n4cc(C)c(=O)[nH]c4=O)O[C@@H]3COP(=O)(O)O[C@H]3C[C@H](n4cc(C)c(N)nc4=O)O[C@@H]3COP(=O)(O)O[C@H]3C[C@H](n4cc(C)c(=O)[nH]c4=O)O[C@@H]3COP(=O)(O)O[C@H]3C[C@H](n4cc(C)c(N)nc4=O)O[C@@H]3COP(=O)(O)O[C@H]3C[C@H](n4cc(C)c(=O)[nH]c4=O)O[C@@H]3COP(=O)(O)O[C@H]3C[C@H](n4cc(C)c(N)nc4=O)O[C@@H]3COP(=O)(O)O[C@H]3C[C@H](n4cc(C)c(=O)[nH]c4=O)O[C@@H]3CO)O2)nn1`, the Tm with Nucleic Acid [1] is 12 °C; in the experiment with Nucleic Acid [2], 20 °C; with Nucleic Acid [3] it was below 10 °C; with Nucleic Acid [4] it was 14 °C.

With `Cc1cn([C@H]2C[C@H](OP(=O)(O)OC[C@H]3O[C@@H](n4cc(C)c(=O)[nH]c4=O)C[C@@H]3OP(=O)(O)OC[C@H]3O[C@@H](n4cc(C)c(N)nc4=O)C[C@@H]3OP(=O)(O)OC[C@H]3O[C@@H](n4cc(C)c(=O)[nH]c4=O)C[C@@H]3OP(=O)(O)OC[C@H]3O[C@@H](n4cc(C)c(N)nc4=O)C[C@@H]3OP(=O)(O)OC[C@H]3O[C@@H](n4cc(C)c(=O)[nH]c4=O)C[C@@H]3OP(=O)(O)OC[C@H]3O[C@@H](c4cn(C56CC7CC(CC(C7)C5)C6)nn4)C[C@@H]3OP(=O)(O)OC[C@H]3O[C@@H](n4cc(C)c(=O)[nH]c4=O)C[C@@H]3OP(=O)(O)OC[C@H]3O[C@@H](n4cc(C)c(N)nc4=O)C[C@@H]3OP(=O)(O)OC[C@H]3O[C@@H](n4cc(C)c(=O)[nH]c4=O)C[C@@H]3OP(=O)(O)OC[C@H]3O[C@@H](n4cc(C)c(=O)[nH]c4=O)C[C@@H]3OP(=O)(O)OC[C@H]3O[C@@H](n4cc(C)c(=O)[nH]c4=O)C[C@@H]3OP(=O)(O)OC[C@H]3O[C@@H](n4cc(C)c(=O)[nH]c4=O)C[C@@H]3OP(=O)(O)OC[C@H]3O[C@@H](n4cc(C)c(=O)[nH]c4=O)C[C@@H]3O)[C@@H](COP(=O)(O)O[C@H]3C[C@H](n4cc(C)c(=O)[nH]c4=O)O[C@@H]3CO)O2)c(=O)nc1N`, the Tm in the experiment with Nucleic Acid [1] is below 10 °C; in the experiment on Nucleic Acid [2], 17 °C; with Nucleic Acid [3], below 10 °C; in the experiment with Nucleic Acid [4], 11 °C.

With `Cc1cn([C@H]2C[C@H](OP(=O)(O)OC[C@H]3O[C@@H](n4cc(C)c(=O)[nH]c4=O)C[C@@H]3OP(=O)(O)OC[C@H]3O[C@@H](n4cc(C)c(N)nc4=O)C[C@@H]3OP(=O)(O)OC[C@H]3O[C@@H](n4cc(C)c(=O)[nH]c4=O)C[C@@H]3OP(=O)(O)OC[C@H]3O[C@@H](n4cc(C)c(N)nc4=O)C[C@@H]3OP(=O)(O)OC[C@H]3O[C@@H](n4cc(C)c(=O)[nH]c4=O)C[C@@H]3OP(=O)(O)OC[C@H]3O[C@@H](c4cn(C5CCCCC5)nn4)C[C@@H]3OP(=O)(O)OC[C@H]3O[C@@H](n4cc(C)c(=O)[nH]c4=O)C[C@@H]3OP(=O)(O)OC[C@H]3O[C@@H](n4cc(C)c(N)nc4=O)C[C@@H]3OP(=O)(O)OC[C@H]3O[C@@H](n4cc(C)c(=O)[nH]c4=O)C[C@@H]3OP(=O)(O)OC[C@H]3O[C@@H](n4cc(C)c(=O)[nH]c4=O)C[C@@H]3OP(=O)(O)OC[C@H]3O[C@@H](n4cc(C)c(=O)[nH]c4=O)C[C@@H]3OP(=O)(O)OC[C@H]3O[C@@H](n4cc(C)c(=O)[nH]c4=O)C[C@@H]3OP(=O)(O)OC[C@H]3O[C@@H](n4cc(C)c(=O)[nH]c4=O)C[C@@H]3O)[C@@H](COP(=O)(O)O[C@H]3C[C@H](n4cc(C)c(=O)[nH]c4=O)O[C@@H]3CO)O2)c(=O)nc1N`, the Tm with Nucleic Acid [1] is below 10 °C; in the experiment on Nucleic Acid [2] it was 20 °C; in the experiment on Nucleic Acid [3] it was below 10 °C; with Nucleic Acid [4], 12 °C.

Consider `Cc1cn([C@H]2C[C@H](OP(=O)(O)OC[C@H]3O[C@@H](n4cc(C)c(=O)[nH]c4=O)C[C@@H]3OP(=O)(O)OC[C@H]3O[C@@H](n4cc(C)c(N)nc4=O)C[C@@H]3OP(=O)(O)OC[C@H]3O[C@@H](n4cc(C)c(=O)[nH]c4=O)C[C@@H]3OP(=O)(O)OC[C@H]3O[C@@H](n4cc(C)c(N)nc4=O)C[C@@H]3OP(=O)(O)OC[C@H]3O[C@@H](n4cc(C)c(=O)[nH]c4=O)C[C@@H]3OP(=O)(O)OC[C@H]3O[C@@H](c4cn(-c5ccc(N)cc5)nn4)C[C@@H]3OP(=O)(O)OC[C@H]3O[C@@H](n4cc(C)c(=O)[nH]c4=O)C[C@@H]3OP(=O)(O)OC[C@H]3O[C@@H](n4cc(C)c(N)nc4=O)C[C@@H]3OP(=O)(O)OC[C@H]3O[C@@H](n4cc(C)c(=O)[nH]c4=O)C[C@@H]3OP(=O)(O)OC[C@H]3O[C@@H](n4cc(C)c(=O)[nH]c4=O)C[C@@H]3OP(=O)(O)OC[C@H]3O[C@@H](n4cc(C)c(=O)[nH]c4=O)C[C@@H]3OP(=O)(O)OC[C@H]3O[C@@H](n4cc(C)c(=O)[nH]c4=O)C[C@@H]3OP(=O)(O)OC[C@H]3O[C@@H](n4cc(C)c(=O)[nH]c4=O)C[C@@H]3O)[C@@H](COP(=O)(O)O[C@H]3C[C@H](n4cc(C)c(=O)[nH]c4=O)O[C@@H]3CO)O2)c(=O)nc1N`, for which the Tm with Nucleic Acid [1] was below 10 °C; in the experiment with Nucleic Acid [2] it was 23 °C; in the experiment with Nucleic Acid [3], 12 °C; in the experiment with Nucleic Acid [4], 18 °C.

On to `Cc1cn([C@H]2C[C@H](OP(=O)(O)OC[C@H]3O[C@@H](n4cc(C)c(=O)[nH]c4=O)C[C@@H]3OP(=O)(O)OC[C@H]3O[C@@H](n4cc(C)c(N)nc4=O)C[C@@H]3OP(=O)(O)OC[C@H]3O[C@@H](n4cc(C)c(=O)[nH]c4=O)C[C@@H]3OP(=O)(O)OC[C@H]3O[C@@H](n4cc(C)c(N)nc4=O)C[C@@H]3OP(=O)(O)OC[C@H]3O[C@@H](n4cc(C)c(=O)[nH]c4=O)C[C@@H]3OP(=O)(O)OC[C@H]3O[C@@H](c4cn(-c5cccnc5O)nn4)C[C@@H]3OP(=O)(O)OC[C@H]3O[C@@H](n4cc(C)c(=O)[nH]c4=O)C[C@@H]3OP(=O)(O)OC[C@H]3O[C@@H](n4cc(C)c(N)nc4=O)C[C@@H]3OP(=O)(O)OC[C@H]3O[C@@H](n4cc(C)c(=O)[nH]c4=O)C[C@@H]3OP(=O)(O)OC[C@H]3O[C@@H](n4cc(C)c(=O)[nH]c4=O)C[C@@H]3OP(=O)(O)OC[C@H]3O[C@@H](n4cc(C)c(=O)[nH]c4=O)C[C@@H]3OP(=O)(O)OC[C@H]3O[C@@H](n4cc(C)c(=O)[nH]c4=O)C[C@@H]3OP(=O)(O)OC[C@H]3O[C@@H](n4cc(C)c(=O)[nH]c4=O)C[C@@H]3O)[C@@H](COP(=O)(O)O[C@H]3C[C@H](n4cc(C)c(=O)[nH]c4=O)O[C@@H]3CO)O2)c(=O)nc1N`, for which the Tm was 15 °C in the experiment with Nucleic Acid [1], 24 °C in the experiment with Nucleic Acid [2], 12 °C in the experiment on Nucleic Acid [3] and 15 °C with Nucleic Acid [4].

Consider `Cc1ccc(-n2cc([C@H]3C[C@H](OP(=O)(O)OC[C@H]4O[C@@H](n5cc(C)c(=O)[nH]c5=O)C[C@@H]4OP(=O)(O)OC[C@H]4O[C@@H](n5cc(C)c(N)nc5=O)C[C@@H]4OP(=O)(O)OC[C@H]4O[C@@H](n5cc(C)c(=O)[nH]c5=O)C[C@@H]4OP(=O)(O)OC[C@H]4O[C@@H](n5cc(C)c(=O)[nH]c5=O)C[C@@H]4OP(=O)(O)OC[C@H]4O[C@@H](n5cc(C)c(=O)[nH]c5=O)C[C@@H]4OP(=O)(O)OC[C@H]4O[C@@H](n5cc(C)c(=O)[nH]c5=O)C[C@@H]4OP(=O)(O)OC[C@H]4O[C@@H](n5cc(C)c(=O)[nH]c5=O)C[C@@H]4O)[C@@H](COP(=O)(O)O[C@H]4C[C@H](n5cc(C)c(=O)[nH]c5=O)O[C@@H]4COP(=O)(O)O[C@H]4C[C@H](n5cc(C)c(N)nc5=O)O[C@@H]4COP(=O)(O)O[C@H]4C[C@H](n5cc(C)c(=O)[nH]c5=O)O[C@@H]4COP(=O)(O)O[C@H]4C[C@H](n5cc(C)c(N)nc5=O)O[C@@H]4COP(=O)(O)O[C@H]4C[C@H](n5cc(C)c(=O)[nH]c5=O)O[C@@H]4COP(=O)(O)O[C@H]4C[C@H](n5cc(C)c(N)nc5=O)O[C@@H]4COP(=O)(O)O[C@H]4C[C@H](n5cc(C)c(=O)[nH]c5=O)O[C@@H]4CO)O3)nn2)cc1`, for which the Tm in the experiment on Nucleic Acid [1] is below 10 °C; in the experiment on Nucleic Acid [2], 21 °C; in the experiment with Nucleic Acid [3] it was below 10 °C; in the experiment on Nucleic Acid [4] it was 13 °C.

Turning to `Cc1cn([C@H]2C[C@H](OP(=O)(O)OC[C@H]3O[C@@H](n4cc(C)c(=O)[nH]c4=O)C[C@@H]3OP(=O)(O)OC[C@H]3O[C@@H](n4cc(C)c(N)nc4=O)C[C@@H]3OP(=O)(O)OC[C@H]3O[C@@H](n4cc(C)c(=O)[nH]c4=O)C[C@@H]3OP(=O)(O)OC[C@H]3O[C@@H](n4cc(C)c(N)nc4=O)C[C@@H]3OP(=O)(O)OC[C@H]3O[C@@H](n4cc(C)c(=O)[nH]c4=O)C[C@@H]3OP(=O)(O)OC[C@H]3O[C@@H](c4cn(Cc5ccccc5)nn4)C[C@@H]3OP(=O)(O)OC[C@H]3O[C@@H](n4cc(C)c(=O)[nH]c4=O)C[C@@H]3OP(=O)(O)OC[C@H]3O[C@@H](n4cc(C)c(N)nc4=O)C[C@@H]3OP(=O)(O)OC[C@H]3O[C@@H](n4cc(C)c(=O)[nH]c4=O)C[C@@H]3OP(=O)(O)OC[C@H]3O[C@@H](n4cc(C)c(=O)[nH]c4=O)C[C@@H]3OP(=O)(O)OC[C@H]3O[C@@H](n4cc(C)c(=O)[nH]c4=O)C[C@@H]3OP(=O)(O)OC[C@H]3O[C@@H](n4cc(C)c(=O)[nH]c4=O)C[C@@H]3OP(=O)(O)OC[C@H]3O[C@@H](n4cc(C)c(=O)[nH]c4=O)C[C@@H]3O)[C@@H](COP(=O)(O)O[C@H]3C[C@H](n4cc(C)c(=O)[nH]c4=O)O[C@@H]3CO)O2)c(=O)nc1N`, the Tm in the experiment on Nucleic Acid [1] was below 10 °C; in the experiment on Nucleic Acid [2], 19 °C; in the experiment with Nucleic Acid [3], below 10 °C; with Nucleic Acid [4], 12 °C.
